Active and inactive are the calls of the source. No cut-off for these calls is given here.
Legend:
[1] = Drug metabolism in human liver microsome at 10 uM after 30 mins by LC-MS analysis; format: ADME; conditions: liver microsomes, read-out: Drug metabolism
[2] = cells; format: cell-based; conditions: Homo sapiens, 7dF3
[3] = molecular target: Cytochrome P450 2C9 (Homo sapiens, UniProt P11712); test: Inhibition of CYP2C9 (unknown origin); format: ADME; conditions: human
[4] = molecular target: Voltage-gated inwardly rectifying potassium channel KCNH2 (Homo sapiens, UniProt Q12809); test: Inhibition of human ERG
Voltage-gated inwardly rectifying potassium channel KCNH2, sequence (Q12809 whole entry): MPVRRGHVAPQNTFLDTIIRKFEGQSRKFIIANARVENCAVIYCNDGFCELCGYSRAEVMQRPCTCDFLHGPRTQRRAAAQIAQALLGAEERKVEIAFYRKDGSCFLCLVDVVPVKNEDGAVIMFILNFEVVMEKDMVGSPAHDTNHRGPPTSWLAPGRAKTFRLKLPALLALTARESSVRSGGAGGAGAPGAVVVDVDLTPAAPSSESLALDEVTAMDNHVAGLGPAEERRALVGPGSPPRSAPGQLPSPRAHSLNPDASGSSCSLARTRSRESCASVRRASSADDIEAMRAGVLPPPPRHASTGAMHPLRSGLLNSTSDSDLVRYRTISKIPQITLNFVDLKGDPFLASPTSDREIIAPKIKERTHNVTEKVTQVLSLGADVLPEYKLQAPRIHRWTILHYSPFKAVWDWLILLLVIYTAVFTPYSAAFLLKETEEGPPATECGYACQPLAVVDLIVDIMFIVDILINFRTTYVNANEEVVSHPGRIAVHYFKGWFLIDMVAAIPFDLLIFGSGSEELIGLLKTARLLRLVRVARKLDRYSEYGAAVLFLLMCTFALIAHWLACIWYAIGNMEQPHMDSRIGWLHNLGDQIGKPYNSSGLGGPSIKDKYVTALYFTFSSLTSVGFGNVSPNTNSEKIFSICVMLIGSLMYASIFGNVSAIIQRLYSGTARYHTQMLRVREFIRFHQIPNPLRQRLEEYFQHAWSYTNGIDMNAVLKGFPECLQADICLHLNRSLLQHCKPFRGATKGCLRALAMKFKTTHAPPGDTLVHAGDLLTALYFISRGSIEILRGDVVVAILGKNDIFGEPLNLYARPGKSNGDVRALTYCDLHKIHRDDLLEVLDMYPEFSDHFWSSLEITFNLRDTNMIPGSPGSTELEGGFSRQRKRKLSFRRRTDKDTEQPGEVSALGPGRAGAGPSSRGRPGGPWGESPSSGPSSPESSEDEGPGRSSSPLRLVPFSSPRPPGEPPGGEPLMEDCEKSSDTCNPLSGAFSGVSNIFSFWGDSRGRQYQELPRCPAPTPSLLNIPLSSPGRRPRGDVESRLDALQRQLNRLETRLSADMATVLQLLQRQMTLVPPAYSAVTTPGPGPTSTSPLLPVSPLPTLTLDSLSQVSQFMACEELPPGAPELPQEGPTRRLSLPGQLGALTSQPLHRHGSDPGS

[5] = molecular target: T1, Cytochrome P450 2C8 (Homo sapiens, UniProt P10632); test: Inhibition of CYP2C8 (unknown origin); format: ADME
T1 sequence (P10632 whole entry): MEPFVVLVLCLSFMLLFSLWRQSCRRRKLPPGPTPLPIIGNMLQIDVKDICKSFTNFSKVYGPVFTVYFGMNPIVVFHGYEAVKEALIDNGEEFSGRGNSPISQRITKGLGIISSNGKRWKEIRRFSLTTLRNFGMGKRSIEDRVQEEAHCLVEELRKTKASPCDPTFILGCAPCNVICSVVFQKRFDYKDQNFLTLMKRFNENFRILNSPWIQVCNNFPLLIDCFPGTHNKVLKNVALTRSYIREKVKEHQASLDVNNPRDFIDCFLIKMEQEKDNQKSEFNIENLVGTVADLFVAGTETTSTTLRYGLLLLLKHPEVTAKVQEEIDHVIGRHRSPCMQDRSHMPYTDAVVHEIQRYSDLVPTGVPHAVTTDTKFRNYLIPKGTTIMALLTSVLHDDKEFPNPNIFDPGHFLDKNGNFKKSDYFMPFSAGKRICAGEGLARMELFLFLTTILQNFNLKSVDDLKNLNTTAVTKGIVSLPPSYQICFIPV

[6] = molecular target: Cytochrome P450 2D6 (Homo sapiens, UniProt P10635); test: Inhibition of CYP2D6 (unknown origin); format: ADME
Cytochrome P450 2D6, sequence (P10635 whole entry): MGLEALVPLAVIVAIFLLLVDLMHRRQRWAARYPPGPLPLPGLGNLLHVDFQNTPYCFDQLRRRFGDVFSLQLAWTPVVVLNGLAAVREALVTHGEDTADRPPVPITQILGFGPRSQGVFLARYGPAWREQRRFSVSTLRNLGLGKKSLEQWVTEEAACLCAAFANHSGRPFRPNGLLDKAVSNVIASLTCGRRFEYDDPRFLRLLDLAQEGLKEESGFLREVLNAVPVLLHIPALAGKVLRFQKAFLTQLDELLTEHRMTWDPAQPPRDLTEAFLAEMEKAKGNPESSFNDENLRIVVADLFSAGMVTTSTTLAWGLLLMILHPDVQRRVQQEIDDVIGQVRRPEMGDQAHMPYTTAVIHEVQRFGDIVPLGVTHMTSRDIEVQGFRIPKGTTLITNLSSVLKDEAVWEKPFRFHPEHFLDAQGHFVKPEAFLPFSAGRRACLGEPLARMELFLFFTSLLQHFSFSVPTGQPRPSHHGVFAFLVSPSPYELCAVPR

[7] = Inhibition of WNT signaling in human T-Rex HEK293 Tet-O cells harboring Dvl2 after 4 days by luciferase reporter assay; format: cell-based; conditions: HEK293, 96 h
Outline: (§1)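 HEK293 T-Rex Tet-O cells stably carrying TCF-firefly luciferase-IRES-GFP reporter plus Tet-inducible cDNA (ΔN-LRP6, Dvl2, Axin-GID, ΔN-β-catenin or VP16-TCF4) introduced by FLP-FRT recombination; seeded from frozen at 40 000/well; day 3 compound added, eight concentrations 30 μM to 14 nM (final), with doxycycline hyclate; day 4 cells lysed, firefly luciferase luminescence read.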

[8] = Apparent permeability in human Caco2 cells after 2 hrs by LC-MS/MS analysis; format: ADME, cell-based, Caco-2; conditions: caco-2, 2 h
[9] = Dissociation constant, pKa of the compound; format: physicochemical
[10] = Inhibition of WNT signaling in human T-Rex HEK293 Tet-O cells harboring constitutively active VP16-TCF in absence of beta-catenin after 4 days by luciferase reporter assay; format: cell-based; conditions: HEK293, 96 h; outline: as §1
[11] = molecular target: Cytochrome P450 3A4 (Homo sapiens, UniProt P08684); test: Inhibition of CYP3A4 (unknown origin); format: ADME
Cytochrome P450 3A4, sequence (P08684 whole entry): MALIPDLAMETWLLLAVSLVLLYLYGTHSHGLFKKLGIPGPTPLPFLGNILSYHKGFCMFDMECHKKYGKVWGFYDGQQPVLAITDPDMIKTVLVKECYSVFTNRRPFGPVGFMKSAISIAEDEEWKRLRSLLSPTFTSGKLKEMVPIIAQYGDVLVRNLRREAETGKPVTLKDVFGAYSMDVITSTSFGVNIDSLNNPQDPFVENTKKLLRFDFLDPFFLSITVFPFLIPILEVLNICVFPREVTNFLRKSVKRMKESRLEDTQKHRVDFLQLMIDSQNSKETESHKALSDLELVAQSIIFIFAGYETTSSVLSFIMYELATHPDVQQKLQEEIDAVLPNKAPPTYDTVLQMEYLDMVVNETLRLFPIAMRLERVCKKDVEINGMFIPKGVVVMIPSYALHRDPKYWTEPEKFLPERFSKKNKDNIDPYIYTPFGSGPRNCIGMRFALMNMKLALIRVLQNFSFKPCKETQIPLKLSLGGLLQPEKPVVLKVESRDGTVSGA

[12] = Cytotoxicity against human 7dF3 cells; format: cell-based
[13] = Drug metabolism in mouse liver microsome at 10 uM after 30 mins by LC-MS analysis; format: ADME; conditions: liver microsomes, read-out: Drug metabolism
[14] = Inhibition of WNT signaling in human T-Rex HEK293 Tet-O cells harboring degradation resistant form of beta-catenin after 4 days by luciferase reporter assay; format: cell-based; conditions: HEK293, 96 h; outline: as §1
[15] = molecular target: T2, Cytochrome P450 1A2 (Homo sapiens, UniProt P05177); test: Inhibition of CYP1A2 (unknown origin); format: ADME
T2 sequence (P05177 whole entry): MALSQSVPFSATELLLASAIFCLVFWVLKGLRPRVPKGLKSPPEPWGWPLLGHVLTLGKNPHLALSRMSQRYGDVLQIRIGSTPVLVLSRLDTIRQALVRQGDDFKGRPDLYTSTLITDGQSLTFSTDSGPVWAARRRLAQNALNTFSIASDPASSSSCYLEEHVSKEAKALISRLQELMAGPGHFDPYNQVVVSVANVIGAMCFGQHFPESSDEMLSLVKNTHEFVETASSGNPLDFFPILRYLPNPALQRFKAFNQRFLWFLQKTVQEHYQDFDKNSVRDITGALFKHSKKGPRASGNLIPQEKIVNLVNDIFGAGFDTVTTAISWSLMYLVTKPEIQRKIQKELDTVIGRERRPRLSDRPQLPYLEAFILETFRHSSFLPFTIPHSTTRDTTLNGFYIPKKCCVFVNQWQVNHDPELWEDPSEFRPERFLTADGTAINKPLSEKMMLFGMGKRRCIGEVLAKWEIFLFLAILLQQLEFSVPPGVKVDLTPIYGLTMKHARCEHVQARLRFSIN

[16] = Inhibition of WNT signaling in human T-Rex HEK293 Tet-O cells harboring constitutively active deltaN-LRP6 after 4 days by luciferase reporter assay; format: cell-based; conditions: HEK293, 96 h; outline: as §1
[17] = Inhibition of WNT signaling in human 7dF3 cells preincubated at 20 uM for 2 hrs before beta-estradiol addition measured after 24 hrs by luciferase reporter assay; format: cell-based
[18] = Aqueous solubility of the compound; format: physicochemical; conditions: buffer
[19] = molecular target: Cytochrome P450 2C19 (Homo sapiens, UniProt P33261); test: Inhibition of CYP2C19 (unknown origin); format: ADME
Cytochrome P450 2C19, sequence (P33261 whole entry, the tested form may be a part): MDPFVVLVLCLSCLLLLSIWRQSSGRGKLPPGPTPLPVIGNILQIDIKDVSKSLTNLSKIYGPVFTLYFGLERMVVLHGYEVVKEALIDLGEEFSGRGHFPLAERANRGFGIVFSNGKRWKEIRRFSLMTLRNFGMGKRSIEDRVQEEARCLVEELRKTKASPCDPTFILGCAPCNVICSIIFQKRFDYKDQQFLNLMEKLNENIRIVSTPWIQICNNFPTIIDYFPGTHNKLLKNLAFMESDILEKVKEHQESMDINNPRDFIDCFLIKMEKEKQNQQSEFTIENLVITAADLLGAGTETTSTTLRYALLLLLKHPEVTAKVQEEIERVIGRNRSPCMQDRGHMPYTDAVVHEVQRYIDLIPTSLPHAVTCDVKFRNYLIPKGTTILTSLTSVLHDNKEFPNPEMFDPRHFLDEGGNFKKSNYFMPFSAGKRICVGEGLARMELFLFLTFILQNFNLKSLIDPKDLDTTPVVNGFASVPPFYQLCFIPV

[20] = Inhibition of WNT signaling in human T-Rex HEK293 Tet-O cells harboring dominant negative form of Axin GSK3beta-interacting domain after 4 days by luciferase reporter assay; format: cell-based; conditions: HEK293, 96 h; outline: as §1

Cytochrome P450 2C9, sequence (P11712 whole entry): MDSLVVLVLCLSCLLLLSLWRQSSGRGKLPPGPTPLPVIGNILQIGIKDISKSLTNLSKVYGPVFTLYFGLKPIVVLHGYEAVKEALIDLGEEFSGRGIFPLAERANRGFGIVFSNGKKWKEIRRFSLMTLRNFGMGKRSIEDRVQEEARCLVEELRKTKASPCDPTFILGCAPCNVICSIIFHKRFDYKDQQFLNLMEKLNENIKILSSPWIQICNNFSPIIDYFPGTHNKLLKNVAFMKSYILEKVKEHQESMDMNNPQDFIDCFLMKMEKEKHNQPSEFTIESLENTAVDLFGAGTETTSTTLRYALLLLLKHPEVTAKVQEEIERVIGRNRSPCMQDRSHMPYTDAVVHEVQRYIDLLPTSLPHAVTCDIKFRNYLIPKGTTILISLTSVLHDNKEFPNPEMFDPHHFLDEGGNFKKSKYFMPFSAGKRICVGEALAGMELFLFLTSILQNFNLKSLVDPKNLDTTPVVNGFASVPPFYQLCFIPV

## NC(=O)C1CCN(c2c(Cl)cncc2Cl)CC1
[1]
  metabolised at 0.5 h, 10 µM: 22%
[2]
  IC50: 1760 nM
[3]
  inhibition (INH): Not Active
[4]
  IC50: > 10000 nM
[5]
  inhibition (INH): Not Active
[6]
  inhibition (INH): Not Active
[7]
  IC50: 1200 nM
[8]
  Papp: 36 ×10⁻⁶ cm/s
[9]
  pKa: 3.5
[10]
  IC50: 7610 nM
[11]
  IC50: 7000 nM
[12]
  Activity: Non-toxic
[13]
  metabolised at 0.5 h, 10 µM: 41%
[14]
  IC50: 2730 nM
[15]
  inhibition (INH): Not Active
[16]
  IC50: 910 nM
[17]
  inhibition: Active
[18]
  solubility: > 1000 µg/mL
[19]
  inhibition (INH): Not Active
[20]
  IC50: 1500 nM
